Hits are enriched below; roughly 2.5% of the tested compounds scored in any of these assays.
SENP6 block – SENP6 protease inhibition; Q9GZR1; Recombinant SENP6 catalytic domain, aminoluciferin luminescence; inhibition, % at 10 µM; 330,000 compounds, 1.8% hits; AID 2599;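 active = inhibition above about 50% at the single tested dose, limit read from the data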;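 also: plate controls were DMSO wells with enzyme for no effect and DMSO wells lacking enzyme for full effect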
Target sequence (Q9GZR1 628-1112 limits assumed): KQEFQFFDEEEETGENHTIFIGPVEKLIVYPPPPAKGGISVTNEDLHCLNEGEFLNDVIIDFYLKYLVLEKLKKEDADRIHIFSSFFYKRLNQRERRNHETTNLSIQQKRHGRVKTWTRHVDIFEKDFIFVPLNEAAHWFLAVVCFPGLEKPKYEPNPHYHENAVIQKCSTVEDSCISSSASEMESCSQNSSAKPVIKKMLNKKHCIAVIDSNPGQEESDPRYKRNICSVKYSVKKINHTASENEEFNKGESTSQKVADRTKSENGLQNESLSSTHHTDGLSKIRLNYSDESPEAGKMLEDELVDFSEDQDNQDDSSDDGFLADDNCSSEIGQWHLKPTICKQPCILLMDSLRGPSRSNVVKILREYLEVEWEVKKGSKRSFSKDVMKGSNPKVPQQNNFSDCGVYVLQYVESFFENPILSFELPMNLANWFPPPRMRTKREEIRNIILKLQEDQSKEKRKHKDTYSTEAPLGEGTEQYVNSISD
SENP8 block-1 – SENP8 (human) protease inhibition | 360,000 compounds, 0.64% hits | recombinant SENP8, Nedd8 substrate fluorescence | AID 602440 | inhibition, % at 20 µM; in the data active = inhibition mostly above about 40%, no sharp cut-off; inactive = mostly below about 27%
SENP8 block-2 – SENP8 protease inhibition; purified SENP8, Z-RLRGG-aminoluciferin cleavage, luminescence; inhibition, % at 10 µM; 330,000 compounds, 1.2% hits; AID 2540; in the data active = inhibition above about 50%
SENP7 inh – inhibitors of human SENP7 protease. Q9BQF6. 330,000 compounds, 1.5% hits. recombinant SENP7, Z-RLRGG-aminoluciferin luminescence, 40 min. AID 434973. inhibition, % at 5 µM;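 active = inhibition above about 50% at the single test dose, limit read from the data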;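 also: plate controls were DMSO with enzyme for no effect and no enzyme buffer wells for full effect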
SENP1 inh – inhibitors of human SENP1 SUMO protease catalytic domain; Q9P0U3; recombinant SENP1 catalytic domain, CyPet-SUMO1-YPet FRET cleavage; inhibition, % at 10 µM; 360,000 compounds, 0.21% hits; AID 624204;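 active = inhibition at least 30% at 10 µM, raw YFP signal under a set limit, fluorescence ratio 0.5 to 1.5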;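 also: 0% = enzyme with DMSO and 100% = no enzyme wells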
Target sequence (Q9P0U3 419-644 limits assumed): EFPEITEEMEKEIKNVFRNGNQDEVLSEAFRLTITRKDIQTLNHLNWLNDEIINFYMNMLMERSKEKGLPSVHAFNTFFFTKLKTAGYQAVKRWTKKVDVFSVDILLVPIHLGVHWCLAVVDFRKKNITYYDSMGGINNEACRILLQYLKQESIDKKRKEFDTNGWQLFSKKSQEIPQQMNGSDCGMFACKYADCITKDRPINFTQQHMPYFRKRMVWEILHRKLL
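Compound: 10 µM single point, 0.5% DMSO; Test system: hSENP1 catalytic domain, recombinant; Timing: 50 min reaction at room temperature; Technique: FRET, CFP and YFP emission; Control set: no-enzyme wells low, DMSO-plus-enzyme wells high control.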
SENP8 conf-1 – human SENP8 inhibition, confirmed. inhibition, % at 12.5 µM. AID 488912. 6,200 compounds, 40% hits. shares compounds with SENP7 inh. Recombinant SENP8, Z-RLRGG-aminoluciferin luminescence, 60 min;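 active = mean inhibition across replicates above about 50%, limit read from the data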
SENP6 confirm – human SENP6 inhibition, confirmed | 6,200 compounds, 58% hits | shares compounds with SENP7 inh | inhibition, % at 12.5 µM | recombinant SENP6, Z-RLRGG-aminoluciferin luminescence
SENP7 confirm – human SENP7 inhibition, confirmed. recombinant SENP7, Z-RLRGG-aminoluciferin luminescence, 40 min. shares compounds with SENP7 inh. 6,200 compounds, 69% hits. AID 488917. inhibition, % at 12.5 µM
Casp3 select – inhibits human caspase-3 in SENP selectivity test | shares compounds with SENP7 inh | purified caspase-3, Z-DEVD-aminoluciferin luminescence, 60 min | inhibition, % at 12.5 µM | 6,200 compounds, 60% hits;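 active = mean inhibition above about 50%, limit read from the data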;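 also: plate controls were enzyme with DMSO for no effect and wells without caspase-3 for full effect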
SENP luc ctr – luminescence interference (SENP counter-screen); shares compounds with SENP7 inh; Pre-incubated SENP8/Z-RLRGG-aminoluciferin, luciferase luminescence interference; inhibition, % at 12.5 µM; 6,200 compounds, 39% hits; AID 488919;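 active = mean inhibition above about 50% when retested at one dose, limit read from the data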;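 also: plate controls were DMSO wells with completed reaction for no effect and substrate without enzyme for full effect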
SENP8 conf-2 – SENP8 (human) inhibition, single concentration confirmation | shares compounds with SENP8 block-1 | purified SENP8, Nedd8-AMC/pro-Nedd8 cleavage fluorescence, 30 min | inhibition, % at 25 µM | 1,400 compounds, 15% hits | AID 624319; in the data active = inhibition mostly above about 39%, no sharp cut-off; inactive = mostly below about 34%
Starred values were filed as active, the others as inactive; i = inactive; / = not tested or not shown.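 The calls were made as follows, unless noted: active = mean inhibition above about 50% in the one-dose retest (limit read from the data); inactive = the rest.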

SMILES	SENP6 block	SENP8 block-1	SENP8 block-2	SENP7 inh	SENP1 inh	SENP8 conf-1	SENP6 confirm	SENP7 confirm	Casp3 select	SENP luc ctr	others
O=C1Cc2ccccc2C(=O)N1OCc1ccc(Cl)cc1	70.6*	91.7*	28.5	52.2*	-5.3	11.5	28.4	17.0	15.2	4.5	SENP8 conf-2=64.0*
COc1ccc(/C=N/NC(=O)c2cccc(S(=O)(=O)N3CCCC3)c2)cc1O	-12.4	-29.0	-9.8	-10.8	-0.1	/	/	/	/	/
CCOc1ccc2nc(NC(=O)COC)sc2c1	-26.2	-8.6	1.1	27.5	-0.6	/	/	/	/	/
O=C(NC1CCC1)C1CCC(=O)N(Cc2ccc(Cl)cc2)C1 (stereo not given)	/	14.4	/	/	-1.4	/	/	/	/	/
COc1ccc2nc3ccccc3nc2c1N	86.9*	78.1*	52.7*	21.6	4.5	-2.9	37.0	74.6*	73.0*	47.0	SENP8 conf-2=14.0
Cc1ccccc1N1CC(C(=O)Nc2ccncc2)CC1=O (stereo not given)	-6.3	15.0	-5.5	10.2	2.0	/	/	/	/	/
O=[N+]([O-])c1ccc(N2CCOCC2)cc1NC(c1ccccc1)c1ccccc1	-2.1	28.1	-6.5	7.3	1.2	/	/	/	/	/
O=C(NCc1cc(C(F)(F)F)cc(C(F)(F)F)c1)C1CC(c2ccccc2C(F)(F)F)=NO1 (stereo not given)	-11.3	/	-7.9	-13.2	/	/	/	/	/	/
Cc1c(Cl)cccc1N=Cc1ccc([N+](=O)[O-])s1	50.7*	68.2*	54.5*	35.3	1.9	7.8	16.8	12.5	0.5	-1.3	SENP8 conf-2=20.7
O=C1Nc2ccccc2-n2nnnc2C1N1CCN(C(=O)C2CCCO2)CC1 (stereo not given)	/	19.8	/	/	-3.7	/	/	/	/	/
O=S(=O)(O)c1ccc(N=NNc2ccc(Br)cc2)cc1	89.5*	30.2	89.9*	89.9*	0.2	90.9*	91.1*	98.8*	85.2*	93.0*
O=C1c2cccc3c(O)ccc(c23)C(=O)N1Cc1ccccc1	10.1	-194.5	8.2	4.5	-15.5	/	/	/	/	/
S=C(Nc1ccccn1)c1ccccn1	1.2	14.0	67.9*	83.8*	5.1	53.4*	76.3*	93.5*	85.6*	41.8
CC(=O)Nc1cccc(NC(=O)c2cc3ccccc3o2)c1	83.9*	4.5	61.9*	83.6*	-0.9	78.8*	78.2*	95.3*	88.2*	83.2*
O=C(C=Cc1ccccc1)Nc1ccccc1	/	-1.2	/	/	1.4	/	/	/	/	/
Cc1ccc(NC(=O)c2ccc3c(c2)OCCO3)cc1C	90.8*	8.8	85.9*	91.9*	0.0	-10.8	86.1*	98.4*	85.7*	88.2*
COC(=O)[C@@]12C[C@@H](CC(=O)NCc3cccc4ccccc34)C(=O)N(Cc3ccc4c(c3)OCO4)C1=CCC(C)(C)C2	/	6.8	/	/	0.7	/	/	/	/	/
CCOc1ccccc1N(CC)C(=O)c1nn(C)c2c1CSc1ccccc1-2	5.0	3.6	-4.9	8.6	3.6	/	/	/	/	/
CC1CCN(c2ccc(NC(=O)c3ccc([N+](=O)[O-])o3)cc2)CC1	74.9*	55.2*	44.8	78.4*	1.4	-22.6	-3.1	6.0	11.0	-3.2	SENP8 conf-2=-1.0
COc1cc(SC)ccc1C(=O)Nc1ncc(C)s1	95.7*	-170.2	88.6*	93.5*	-0.7	90.0*	90.8*	100.0*	89.1*	35.2
CCNC(=O)C1(C)CCN(C(=O)c2c(F)cccc2F)C1 (stereo not given)	/	17.4	/	/	3.4	/	/	/	/	/
O=C(COC(=O)[C@@H]1CC(O)CN1S(=O)(=O)c1ccc(Cl)cc1)NC(=O)NCc1ccccc1 (stereo not given in full)	-8.0	8.0	-1.9	-3.5	-1.2	/	/	/	/	/
O=C(Nc1ccc2c(c1)CCC2)c1cccc(OC(F)F)c1	78.6*	15.9	67.9*	75.4*	0.9	60.9*	68.0*	90.7*	54.7*	68.9*
Cc1c(C(=O)O/N=C(\N)c2ccccn2)cccc1[N+](=O)[O-]	78.6*	6.4	77.7*	85.1*	3.2	/	/	/	/	/
O=C(Nc1ccc(N2CCCCC2)cc1)c1ccc([N+](=O)[O-])o1	87.3*	37.7*	74.2*	93.1*	1.9	10.0	89.6*	100.1*	85.0*	20.2	SENP8 conf-2=17.4
SMILES	SENP6 block	SENP8 block-1	SENP8 block-2	SENP7 inh	SENP1 inh	SENP8 conf-1	SENP6 confirm	SENP7 confirm	Casp3 select	SENP luc ctr	others
CCOc1cccc(CN2CCCC(N3CCc4cc(OC)c(OC)cc4C3)C2)c1O (stereo not given)	0.6	-8.5	-1.5	-6.9	-8.7	/	/	/	/	/
CC(C)Cn1c(N)c(C(=O)NCC2CCCO2)c2nc3ccccc3nc21 (stereo not given)	76.3*	-454.8	76.5*	-1.6	-19.8	5.0	15.8	6.3	-2.5	-2.8
Cc1cc(C)n(-c2ccc(C(=O)Oc3ccc4c(c3)OCO4)cc2)n1	-4.8	-7.9	45.1	67.2*	-1.0	61.5*	70.5*	91.1*	67.3*	56.8*
Nc1ccccc1C(=O)NC(=O)Nc1ccc(Oc2ncc(Br)cn2)c(Cl)c1	/	i	/	/	-64.3	/	/	/	/	/
N#CC1=C2SCN(Cc3ccccc3)CN2C(=O)CC1c1cccs1 (stereo not given)	74.5*	68.8*	71.5*	40.3	-10.3	-25.7	4.6	-2.8	-5.2	-3.7	SENP8 conf-2=9.0
C/C(=N\N=C(/N)c1nonc1N)c1ccc2c(c1)OCO2	84.3*	43.2*	82.3*	91.7*	5.3	87.9*	88.4*	99.7*	91.4*	27.5	SENP8 conf-2=14.8
COc1ccc(C2SCCN2S(=O)(=O)c2ccc(F)cc2)cc1OC (stereo not given)	4.8	11.3	6.8	-5.2	-0.8	/	/	/	/	/
Cc1cccc(NC(=O)COc2ccc3c(c2)CCC3)n1	60.7*	12.1	29.1	51.2*	-0.4	56.5*	56.1*	83.5*	59.7*	46.0
COc1ccccc1NC(=S)N1CCCCCC1	0.8	1.7	3.1	2.2	-0.1	/	/	/	/	/
COc1c(OC(C)=O)ccc(/C=C/c2ccc3cccc(OC)c3n2)c1[N+](=O)[O-]	28.8	12.5	17.4	-1.1	0.0	/	/	/	/	/
O=[N+]([O-])c1ccc(Cl)c(S(=O)(=O)Nc2ccc(-c3ccc(N4CCCC4)nn3)cc2)c1	-12.1	14.7	-3.3	-7.5	-1.7	/	/	/	/	/
